Assay results reported in ChEMBL document CHEMBL1770107, “Design and synthesis of antifungal benzoheterocyclic derivatives by scaffold hopping” (2011).
Converted amounts (≈) assume the structure as drawn.

How the values were obtained:
Format in all cases: functional
Candida albicans [1] = experiment: Antimicrobial activity against Candida albicans after 24 hrs by NCCLS method
Procedure, shortened: (§1)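 Broth serial-dilution MIC in 96-well plates, RPMI 1640 buffered with 0.165 M MOPS. Strains from ATCC or clinical isolates; fluconazole reference. MIC = lowest concentration giving ≥80% growth inhibition (turbidity) versus drug-free control. Read at 24 h for Candida spp., 72 h for C. neoformans, 7 days for filamentous fungi.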

Nannizzia gypsea = experiment: Antimicrobial activity against Microsporum gypseum after 7 days by NCCLS method; details: 168 h; procedure, shortened: as §1
Candida tropicalis = experiment: Antimicrobial activity against Candida tropicalis after 24 hrs by NCCLS method; procedure, shortened: as §1
Trichophyton rubrum = experiment: Antimicrobial activity against Trichophyton rubrum after 7 days by NCCLS method; details: 168 h; procedure, shortened: as §1
Cryptococcus neoformans = experiment: Antimicrobial activity against Cryptococcus neoformans after 72 hrs by NCCLS method; procedure, shortened: as §1
Candida albicans [2] = experiment: Antimicrobial activity against fluconazole resistant Candida albicans clinical isolate after 24 hrs by NCCLS method
Procedure, shortened: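 Broth serial dilution in RPMI 1640 buffered with 0.165 M MOPS; clinical isolate. MIC80 is the lowest concentration giving 80% or greater turbidity reduction relative to the drug-free growth control, read at 24 h for Candida. Fluconazole is the reference drug.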

Aspergillus fumigatus = experiment: Antimicrobial activity against Aspergillus fumigatus after 7 days by NCCLS method; details: 168 h; procedure, shortened: as §1
Pichia kudriavzevii = experiment: Antimicrobial activity against Candida krusei after 24 hrs by NCCLS method; procedure, shortened: as §1
Candida parapsilosis = experiment: Antimicrobial activity against Candida parapsilosis after 24 hrs by NCCLS method; details: Lodderomyces parapsilosis; procedure, shortened: as §1

Row | MIC80 (Pichia kudriavzevii) [µg/mL] | MIC80 (Candida parapsilosis) [µg/mL] | SMILES | MIC80 (Candida albicans [1]) [µg/mL] | MIC80 (Nannizzia gypsea) [µg/mL] | MIC80 (Candida tropicalis) [µg/mL] | MIC80 (Trichophyton rubrum) [µg/mL] | MIC80 (Cryptococcus neoformans) [µg/mL] | MIC80 (Candida albicans [2]) [µg/mL] | MIC80 (Aspergillus fumigatus) [µg/mL]
1 |  |  | CCCCCCNCc1nc2ccccc2[nH]1 | 1 (≈ 4.32 µM) | > 64 | > 64 | 64 (≈ 277 µM) | > 64 | > 64 | > 64
2 |  |  | CCCCCCCNCc1nc2ccccc2[nH]1 | > 64 | > 64 | > 64 | 64 (≈ 261 µM) | 64 (≈ 261 µM) | 32 (≈ 130 µM) | > 64
3 |  |  | CCCCCCCCNCc1nc2ccccc2[nH]1 | > 64 | 16 (≈ 61.7 µM) | 16 (≈ 61.7 µM) | 16 (≈ 61.7 µM) | 16 (≈ 61.7 µM) | 16 (≈ 61.7 µM) | 32 (≈ 123 µM)
4 |  |  | CCCCCCNCc1nc2ccccc2o1 | 64 (≈ 275 µM) | 16 (≈ 68.9 µM) | 64 (≈ 275 µM) | 16 (≈ 68.9 µM) | 64 (≈ 275 µM) | > 64 | > 64
5 |  |  | CCCCCCCNCc1nc2ccccc2o1 | 64 (≈ 260 µM) | 16 (≈ 64.9 µM) | 64 (≈ 260 µM) | 16 (≈ 64.9 µM) | 16 (≈ 64.9 µM) | 64 (≈ 260 µM) | 64 (≈ 260 µM)
6 |  |  | CCCCCCCCNCc1nc2ccccc2o1 | 64 (≈ 246 µM) | 8 (≈ 30.7 µM) | 16 (≈ 61.4 µM) | 4 (≈ 15.4 µM) | 1 (≈ 3.84 µM) | 64 (≈ 246 µM) | 32 (≈ 123 µM)
7 |  |  | CCCCCCNCc1nc2ccccc2s1 | 64 (≈ 258 µM) | 64 (≈ 258 µM) | 64 (≈ 258 µM) | 64 (≈ 258 µM) | 64 (≈ 258 µM) | 64 (≈ 258 µM) | > 64
8 |  |  | CCCCCCCNCc1nc2ccccc2s1 | 64 (≈ 244 µM) | 16 (≈ 61 µM) | 64 (≈ 244 µM) | 16 (≈ 61 µM) | 64 (≈ 244 µM) | 32 (≈ 122 µM) | > 64
9 |  |  | CCCCCCCCNCc1nc2ccccc2s1 | 64 (≈ 232 µM) | 64 (≈ 232 µM) | 64 (≈ 232 µM) | 16 (≈ 57.9 µM) | 16 (≈ 57.9 µM) | > 64 | > 64
10 | > 64 | > 64 | CCCCCCn1cnc2ccc(C)cc2c1=O | > 64 |  | > 64 |  | > 64 |  | > 64
11 | > 64 | > 64 | CCCCCCCn1cnc2ccc(C)cc2c1=O | > 64 |  | > 64 |  | > 64 |  | 64 (≈ 248 µM)
12 | > 64 | > 64 | CCCCCCCCn1cnc2ccc(C)cc2c1=O | > 64 |  | > 64 |  | > 64 |  | > 64
13 | > 64 | > 64 | CCCCCCN1CCc2c(c3cc(F)ccc3n2C)C1 | > 64 |  | > 64 |  | > 64 |  | > 64
14 | > 64 | 64 (≈ 212 µM) | CCCCCCCN1CCc2c(c3cc(F)ccc3n2C)C1 | 64 (≈ 212 µM) |  | > 64 |  | > 64 |  | 64 (≈ 212 µM)
